A word on the EC50: it is the concentration at which the effect is half-maximal. Low values mean greater potency, high ones weaker potency.

Here are results for 1 molecule from publication PMC6605687 (The Journal of General Physiology, 2019).

Holding throughout (type): cell-based
Experiment [1] addresses T1, rP2X2 Lys308Arg (Rattus norvegicus, UniProt P49653, K308R).
T1 sequence (P49653 1-472 K308R): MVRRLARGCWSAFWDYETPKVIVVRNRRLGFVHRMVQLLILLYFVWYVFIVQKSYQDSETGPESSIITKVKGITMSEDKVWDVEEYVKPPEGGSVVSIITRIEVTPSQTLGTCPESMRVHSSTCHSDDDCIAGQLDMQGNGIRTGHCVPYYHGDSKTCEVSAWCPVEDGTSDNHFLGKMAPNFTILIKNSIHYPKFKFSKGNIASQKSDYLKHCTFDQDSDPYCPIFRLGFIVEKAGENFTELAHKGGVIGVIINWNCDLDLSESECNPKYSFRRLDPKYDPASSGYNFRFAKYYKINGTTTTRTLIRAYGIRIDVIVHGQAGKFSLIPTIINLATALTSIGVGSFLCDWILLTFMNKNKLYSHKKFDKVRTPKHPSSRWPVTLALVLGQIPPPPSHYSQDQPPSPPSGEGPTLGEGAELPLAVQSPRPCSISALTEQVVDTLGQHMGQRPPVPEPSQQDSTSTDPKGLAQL
Nature of the experiment: Two-electrode voltage clamp, oocytes expressing rP2X2 Lys308Arg. The gist of the method:
(§1)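 Mutations were made by site-directed mutagenesis. Xenopus oocytes were injected with rP2X2 mRNA and incubated in L-15 at 18°C. Two-electrode voltage clamp was done 1–2 days later at −40 mV under ND96 perfusion (pH 7.4). ATP concentration-response currents were normalised and fitted to a one-component Hill equation for EC50 and Hill coefficient. Results are mean ± SEM, tested by one-way ANOVA with Dunnett's test against WT.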
(In two-electrode clamp one electrode senses voltage and the other passes current.)

Experiment [2] addresses T2, rP2X2 Lys71Gln (Rattus norvegicus, UniProt P49653, K71Q).
T2 sequence (P49653 1-472 K71Q): T1 sequence (P49653 1-472 K308R) with K71Q, R308K
Nature of the experiment: Two-electrode voltage clamp, oocytes expressing rP2X2 Lys71Gln. The gist of the method: as §1

Experiment [3] addresses T3, rP2X2 Thr184Ser (Rattus norvegicus, UniProt P49653, T184S).
T3 sequence (P49653 1-472 T184S): T1 sequence (P49653 1-472 K308R) with T184S, R308K
The experiment in a line: Two-electrode voltage clamp, oocytes expressing rP2X2 Thr184Ser. The gist of the method: as §1

Experiment [4] concerns the target T4, rP2X2 Lys308Gln (Rattus norvegicus, UniProt P49653, K308Q).
T4 sequence (P49653 1-472 K308Q): T1 sequence (P49653 1-472 K308R) with R308Q
Nature of the experiment: Two-electrode voltage clamp, oocytes expressing rP2X2 Lys308Gln. In a few lines:
as §1

Experiment [5] addresses T5, rP2X2 Lys69Arg (Rattus norvegicus, UniProt P49653, K69R).
T5 sequence (P49653 1-472 K69R): T1 sequence (P49653 1-472 K308R) with K69R, R308K
Nature of the experiment: Two-electrode voltage clamp, oocytes expressing rP2X2 Lys69Arg.

Substitutions are numbered along the chain they refer to. Where two headings read alike, the source gives them in different places.

Regarding `Nc1ncnc2c1ncn2[C@@H]1O[C@H](COP(=O)(O)OP(=O)(O)OP(=O)(O)O)[C@@H](O)[C@H]1O` [ATP, Adenosine 5′-triphosphate], the concentration for a half-maximal effect (EC50) was 6 mM in experiment [1]; 6.3 mM in experiment [2]; 0.026 ± 0.003 mM in experiment [3]; 5.8 mM in experiment [4]; over 5 mM in experiment [5]; 6 mM in experiment [5] (mean ± SEM). Moreover, the “Sensitivity to agonist (in words)” value in experiment [3] (Thr184Ser compared with WT) was “WT-like sensitivity”.
